Here are results for 26 compounds from ChEMBL document CHEMBL1932946, “Design, synthesis and anticonvulsant evaluation of novel N-(4-substituted phenyl)-2-[4-(substituted) benzylidene]-hydrazinecarbothio amides” (Eur J Med Chem, 2012).

The test system of data set [1] is Mus musculus. Description: Anticonvulsant activity in albino CF-1 mouse assessed as protection against 6 Hz psychomotor seizure at 100 mg/kg, ip after 4 hrs by minimal clonic seizure test. On the set-up: dose 100 mg/kg. The class given is functional, organism-based. A digest of the protocol: (§1)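 Male CF-1 albino mice (18–25 g) given compound i.p., suspended in 0.5% methyl cellulose, 100 mg/kg in screen. Four mice per time point challenged at 0.25, 0.5, 1.0, 2.0 and 4.0 h via corneal electrodes (32 mA, 3 s, 6 Hz). Protection = absence of psychomotor seizure (minimal clonic phase, automatistic behaviours). Scored as animals protected/tested.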

For data set [2], the system named is Mus musculus. Description: Anticonvulsant activity in albino CF-1 mouse assessed as protection against 6 Hz psychomotor seizure at 100 mg/kg, ip after 1 hr by minimal clonic seizure test. It counts as functional. A digest of the protocol:
as §1

The subject of data set [3] is Mus musculus. Description: Anticonvulsant activity in albino CF-1 mouse assessed as protection against 6 Hz psychomotor seizure at 100 mg/kg, ip after 2 hrs by minimal clonic seizure test. It counts as functional. A digest of the protocol: as §1
Data set [4] relates to Mus musculus. Description: Anticonvulsant activity in albino CF-1 mouse assessed as protection against 6 Hz psychomotor seizure at 100 mg/kg, ip after 0.25 hrs by minimal clonic seizure test. It counts as functional. A digest of the protocol:
as §1

Data set [5] can be described thus: Octanol-phosphate buffer partition coefficient, log P of the compound at 5 mg after 24 hrs by UV spectroscopic analysis. The class given is physicochemical. Put shortly: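 5 mg compound added to 10 mL octanol plus 10 mL phosphate buffer in a stoppered tube. Mixture shaken mechanically 24 h at room temperature, then left 6 h in a separating funnel to equilibrate.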

The subject of data set [6] is Mus musculus. Description: Neurotoxicity in albino CF-1 mouse assessed as minimum motor impairment at 300 mg/kg, ip after 4 hrs by rotarod test. Conditions: in vivo. On the set-up: dose 300 mg/kg, route intraperitoneal. The class given is toxicity, organism-based. Put shortly: (§2)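 Minimal motor impairment assessed in male CF-1 albino mice (18–25 g) at 0.5 and 4 h after i.p. doses of 30, 100 and 300 mg/kg, given in 0.5% methyl cellulose. Minimum dose toxic in half or more of mice recorded.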
For orientation: Falling from the rotarod earlier than controls is read as motor impairment.

In data set [7] the test system is Mus musculus. Description: Anticonvulsant activity in albino CF-1 mouse assessed as protection against 6 Hz psychomotor seizure at 100 mg/kg, ip after 0.5 hrs by minimal clonic seizure test. The class given is functional. Put shortly:
as §1

Data set [8] deals with Mus musculus. Description: Neurotoxicity in albino CF-1 mouse assessed as minimum motor impairment at 300 mg/kg, ip after 0.5 hrs by rotarod test. The class given is toxicity, organism-based. More on the design: dose 300 mg/kg, route intraperitoneal. The note with it: in vivo. Put shortly: as §2

Active and inactive are the calls of the source. The rule behind the calls is not given here.

A word on the logP: it is the decadic logarithm of the partition coefficient of the neutral form, usually between octanol and water. Take `Cc1cc(Oc2ccc(/C=N/NC(=S)Nc3ccccc3)cc2)ccc1Cl`: the outcome with Mus musculus [1], with Mus musculus [2], with Mus musculus [3] and in the data set with Mus musculus [4] was inactive. Also, the logP at 24 h in data set [5] was found to be 6.03. In addition, the Activity entry with Mus musculus [6] and in the data set with Mus musculus [8] was “Non-toxic” in each case. In the data set with Mus musculus [7], the result was Active.
As to `S=C(N/N=C/c1ccc(Oc2ccccc2)cc1)Nc1ccccc1`, in data set [5], the logP at 24 h is 4.9. Also, the Activity result in the data set on Mus musculus [6] and in the data set on Mus musculus [8] was “Non-toxic” each time.
For `Fc1ccc(Oc2ccc(/C=N/NC(=S)Nc3ccc(Cl)cc3)cc2)cc1`, the outcome in the data set with Mus musculus [1], in the data set with Mus musculus [3], with Mus musculus [4] and with Mus musculus [7] was Active. Further, in the data set on Mus musculus [2], the outcome was inactive. This compound also returned a logP at 24 h in data set [5] of 5.84. Moreover, the Activity entry in the data set with Mus musculus [6] and in the data set on Mus musculus [8] was “Non-toxic” each time.
As for `S=C(N/N=C/c1ccc(Oc2ccc(Br)cc2)cc1)Nc1ccccc1`, the result with Mus musculus [1] and with Mus musculus [4] was inactive. Moreover, the outcome in the data set with Mus musculus [2], in the data set on Mus musculus [3] and in the data set with Mus musculus [7] was Active. The logP at 24 h in data set [5] was 5.62. Moreover, the Activity result with Mus musculus [6] and in the data set with Mus musculus [8] was “Non-toxic” throughout.
With `S=C(N/N=C/c1ccc(Oc2ccc3c(c2)OCO3)cc1)Nc1ccc(Cl)cc1`, the logP at 24 h in data set [5] turned out to be 5.54. The Activity entry in the data set on Mus musculus [6] and in the data set with Mus musculus [8] was “Non-toxic” each time.
With `Fc1ccc(NC(=S)N/N=C/c2ccc(Oc3ccc(F)cc3)cc2)cc1`, the result in the data set with Mus musculus [1] and with Mus musculus [2] was inactive. In addition, the result in the data set with Mus musculus [3] and in the data set on Mus musculus [7] was Active. The Activity is 50% with Mus musculus [4] (route intraperitoneal), “Non-toxic” in the data set with Mus musculus [6] and “Non-toxic” in the data set on Mus musculus [8]. In data set [5], this compound registered a logP at 24 h of 5.19.
Regarding `Fc1ccc(Oc2ccc(/C=N/NC(=S)Nc3ccccc3)cc2)cc1`, the outcome in the data set on Mus musculus [1], in the data set with Mus musculus [3], with Mus musculus [4] and with Mus musculus [7] was inactive. For the same compound, the result with Mus musculus [2] was Active. The compound further showed a logP at 24 h in data set [5] of 5.09. For the same compound, the Activity entry with Mus musculus [6] and with Mus musculus [8] was “Non-toxic” in each case.
For `Fc1ccc(NC(=S)N/N=C/c2ccc(Oc3ccc4ccccc4c3)cc2)cc1`, the outcome in the data set on Mus musculus [1] and in the data set with Mus musculus [3] was Active. Besides, the result in the data set on Mus musculus [2], in the data set with Mus musculus [4] and in the data set on Mus musculus [7] was inactive. Moreover, the logP at 24 h in data set [5] was determined as 6.2. Besides, the Activity entry with Mus musculus [6] and in the data set on Mus musculus [8] was “Non-toxic” in each case.
Regarding `Cc1ccc(Oc2ccc(/C=N/NC(=S)Nc3ccc(F)cc3)cc2)cc1`, the result in the data set with Mus musculus [1], in the data set with Mus musculus [2] and in the data set on Mus musculus [3] was inactive. The outcome in the data set on Mus musculus [4] was Active. The same compound yielded a logP at 24 h in data set [5] of 5.48. Besides, the Activity result with Mus musculus [6] was “Non-toxic”; in the data set with Mus musculus [7] (route intraperitoneal), 50%; in the data set on Mus musculus [8], “Non-toxic”.
The compound `S=C(N/N=C/c1ccc(Oc2ccc(Br)cc2)cc1)Nc1ccc(Cl)cc1` displayed a logP at 24 h in data set [5] of 6.37. Moreover, the Activity entry in the data set with Mus musculus [6] and in the data set with Mus musculus [8] was “Non-toxic” each time.
For the compound `Cc1ccc(Oc2ccc(/C=N/NC(=S)Nc3ccc(Cl)cc3)cc2)cc1`, the logP at 24 h in data set [5] stood at 5.97. Further, the Activity result in the data set on Mus musculus [6] and with Mus musculus [8] was “Non-toxic” in each case.
For `O=[N+]([O-])c1ccc(Oc2ccc(/C=N/NC(=S)Nc3ccc(F)cc3)cc2)cc1`, the result in the data set on Mus musculus [1], in the data set with Mus musculus [3] and with Mus musculus [4] was inactive. In the data set on Mus musculus [2], the outcome was Active. The same compound came in with a logP at 24 h in data set [5] of 4.89. Besides, the figures for the Activity entry in the data set on Mus musculus [6], in the data set with Mus musculus [7] (route intraperitoneal) and in the data set on Mus musculus [8] were “Non-toxic”, 50% and “Non-toxic”, respectively.
As for `S=C(N/N=C/c1ccc(Oc2ccc3c(c2)OCO3)cc1)Nc1ccc(Br)cc1`, in data set [5], the lipophilicity (logP) at 24 h came to 5.52. Moreover, the Activity result in the data set on Mus musculus [6] and with Mus musculus [8] was “Non-toxic” each time.
In data set [5], `S=C(N/N=C/c1ccc(Oc2ccc(Cl)cc2)cc1)Nc1ccccc1` had a log partition coefficient (logP) at 24 h of 5.52. Moreover, the Activity result with Mus musculus [6] and in the data set with Mus musculus [8] was “Non-toxic” in each case.
The compound `S=C(N/N=C/c1ccc(Oc2ccc(Cl)cc2)cc1)Nc1ccc(Br)cc1` came in with a lipophilicity (logP) at 24 h in data set [5] of 6.24. The Activity result in the data set with Mus musculus [6] and in the data set on Mus musculus [8] was “Non-toxic” throughout.
For `S=C(N/N=C/c1ccc(Oc2ccc3ccccc3c2)cc1)Nc1ccccc1`, the logP at 24 h in data set [5] was found to be 6.07. The Activity result in the data set with Mus musculus [6] and in the data set with Mus musculus [8] was “Non-toxic” each time.
Turning to `O=[N+]([O-])c1ccc(Oc2ccc(/C=N/NC(=S)Nc3ccccc3)cc2)cc1`, in data set [5], the logP at 24 h was determined as 4.95. Further, the Activity result in the data set with Mus musculus [6] and in the data set with Mus musculus [8] was “Non-toxic” in each case.
In data set [5], `S=C(N/N=C/c1ccc(Oc2ccc3ccccc3c2)cc1)Nc1ccc(Br)cc1` gave a logP at 24 h of 6.93. For the same compound, the Activity result with Mus musculus [6] and in the data set on Mus musculus [8] was “Non-toxic” throughout.
`S=C(N/N=C/c1ccc(Oc2ccc(Cl)cc2)cc1)Nc1ccc(Cl)cc1` had a logP at 24 h in data set [5] of 6.2. The Activity entry in the data set on Mus musculus [6] and with Mus musculus [8] was “Non-toxic” in each case.
In data set [5], `Cc1ccc(Oc2ccc(/C=N/NC(=S)Nc3ccccc3)cc2)cc1` showed a logP at 24 h of 5.39. In addition, the Activity result with Mus musculus [6] and with Mus musculus [8] was “Non-toxic” throughout.
Turning to `O=[N+]([O-])c1ccc(Oc2ccc(/C=N/NC(=S)Nc3ccc(Br)cc3)cc2)cc1`, the logP at 24 h in data set [5] was determined as 5.68. Besides, the Activity entry with Mus musculus [6] and in the data set on Mus musculus [8] was “Non-toxic” each time.
In turn, `S=C(N/N=C/c1ccc(Oc2ccccc2)cc1)Nc1ccc(Cl)cc1` gave a logP at 24 h in data set [5] of 5.64. For the same compound, the Activity entry in the data set with Mus musculus [6] and with Mus musculus [8] was “Non-toxic” in each case.
Consider `S=C(N/N=C/c1ccc(Oc2ccc3c(c2)OCO3)cc1)Nc1ccccc1`, for which the logP at 24 h in data set [5] came out at 4.8. In addition, the Activity result with Mus musculus [6] and in the data set with Mus musculus [8] was “Non-toxic” in each case.
In turn, `Fc1ccc(NC(=S)N/N=C/c2ccc(Oc3ccc4c(c3)OCO4)cc2)cc1` came in with a logP at 24 h in data set [5] of 4.99. In addition, the Activity result with Mus musculus [6] and in the data set with Mus musculus [8] was “Non-toxic” throughout.
`S=C(N/N=C/c1ccc(Oc2ccc3ccccc3c2)cc1)Nc1ccc(Cl)cc1` showed a logP at 24 h in data set [5] of 6.96. The Activity entry in the data set with Mus musculus [6] and in the data set on Mus musculus [8] was “Non-toxic” throughout.
As for `O=[N+]([O-])c1ccc(Oc2ccc(/C=N/NC(=S)Nc3ccc(Cl)cc3)cc2)cc1`, the logP at 24 h in data set [5] was 5.52. The Activity result in the data set on Mus musculus [6] and in the data set on Mus musculus [8] was “Non-toxic” each time.
